# High-throughput results (PubChem BioAssay)
# BB579 growth dn: yeast BB579 growth reduction in restrictive medium | hit rate 0.51% among 140,000 | inhibition, % at 10 µM | S. cerevisiae BB579 growth, OD615, 48 h;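 active means inhibition above a set limit, 3 SD over the mean compound inhibition, cut at about 44% in these data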
#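 Assay system – yeast BB579 (DeaD) · Dosing – single compound dose of 10 µM, 0.25% DMSO final · Detection – OD615 turbidity measurement · Buffer or medium – CSMM-D restrictive synthetic medium containing dextrose (glucose) · Benchmarks – positive control amphotericin B 10 µg/mL · Incubation – 48 h exposure, 30 °C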
# Yeast life ext: yeast lifespan extension; S. cerevisiae growth with nicotinamide, OD615; deaD strain in restrictive glucose medium; inhibition of the nicotinamide effect, % at 10 µM; hit rate 0.68% among 130,000;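 active means inhibition above a set limit, placed 3 SD over the median of all compounds, cut at about 26% in these data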;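 further: 0% = nicotinamide-treated wells and 100% = cells grown without nicotinamide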
#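 Buffer or medium: CSMM-D glucose medium, restrictive; test system: modified budding yeast, DeaD strain; compound: single dose 10 µM compound, 0.25% DMSO; schedule: culture preincubation 4 h, compound exposure 48 h, both 30 °C; detection: optical density (absorbance) at 615 nm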
# RAM inhibit: blocks the yeast RAM network; hit rate 1.8% among 190,000; S. cerevisiae dse1pr::URA3 reporter, 5-FOA growth OD615, 2 d; analog-sensitive cbk1-as2 kinase mutant strain; inhibition, % at 50 µM;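 active means inhibition above a set limit, 3 SD over mean compound inhibition, cut at about 8.4% in these data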;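 further: 0% = DMSO-only wells with no growth and 100% = 10 µM 1-NA-PP1 full growth; inhibition rescues growth on 5-FOA so higher OD means more RAM inhibition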
# Measles CPE: protection of cells from measles virus; protection (pct of control), % at 4 µM; hit rate 1.5% among 140,000; AID 841; Measles virus-infected cells, CPE protection, absorbance; in the data active means protection mostly above about 24%, no sharp cut-off; inactive means mostly below about 26%
# RAM efflux-def: RAM network inhibitors in efflux-deficient yeast; max inhibition, %; AID 1305; S. cerevisiae efflux-deficient reporter strain, 5-FOA growth OD615, 2 days; shares compounds with RAM inhibit; 1,200 tested, under 10 active; call rule not given here;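 further: plate controls were vehicle for no effect and reference inhibitor for full effect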
# Numbers without * were called inactive; . = not tested or not shown. The list is not random: actives were taken first. Their share in the collection is about 3.6%.
SMILES,BB579 growth dn,Yeast life ext,RAM inhibit,Measles CPE,RAM efflux-def
CCn1c(CC(=O)Nc2ccccc2)n[nH]c1=S,.,.,0,.,.
CC1(C)C(C=C(Cl)Cl)C1C(=O)Nc1ccc([N+](=O)[O-])cc1 (configuration not stated),54*,-4,11*,11,2
CSCCC(NS(=O)(=O)c1ccc2ccccc2c1)C(=O)OCC(=O)c1ccc(C(C)C)cc1 (configuration not stated),-16,6,15*,3,4
Cc1ccccc1OCC(=O)OCC(=O)c1ccc(OC(=O)c2ccccc2)cc1,-30,3,14*,3,3
COc1cccc(Nc2nc3ccccc3nc2-n2nc(C)cc2C)c1,16,-10,8,2,.
CC(C)[C@H](NC(=O)NC1CCCc2ccccc21)C(=O)O (some centres not stated),-12,-7,3,20*,.
COc1cc2c(cc1OC)CN(Cc1cc(OC)c(O)c(OC)c1)CC2,.,.,2,.,.
O=C(CSc1ccc(-c2ccncc2)nn1)c1ccccc1,.,.,2,.,.
COc1ccc(CCN2C(=O)C3C(C2=O)C2C=CC3C23CC3)cc1OC (configuration not stated),.,.,0,.,.
CCc1cc2c(Sc3nc4ccccc4s3)ncnc2s1,2,-15,13*,9,2
N=c1ccn(CC(=O)c2ccc(-c3ccccc3)cc2)cc1,.,.,2,.,.
O=[N+]([O-])c1ccc(CN2CCN(Cc3c[nH]c4ccccc34)CC2)cc1,.,.,1,.,.
O=C(NCCOc1ccccc1)c1cc(C(=O)NCCOc2ccccc2)cc([N+](=O)[O-])c1,-67,0,14*,3,3
O=C(COC(=O)CCc1ccc(S(=O)(=O)N2CCOCC2)cc1)NC(=O)NC1CCCCC1,.,.,1,.,.
Cc1ccc(S(=O)(=O)c2c(C)cc(C)nc2Oc2cccc(C(F)(F)F)c2)cc1,-49,-8,14*,8,3
c1ccc(-c2nc(CSc3nnnn3-c3ccccc3)cs2)cc1,-33,-11,7,4,2
CCN(CC)c1ccc(Nc2nc(N3CCOCC3)c3ccccc3n2)cc1,-33,-16,3,6,.
COC(=O)c1c(NC(=O)Cn2cnc([N+](=O)[O-])n2)sc2c1CCC(C)C2 (configuration not stated),-3,-1,2,13,.
COc1ccccc1OCC(=O)NNC(=O)c1cccs1,-39,33*,2,6,.
CCc1c(C#N)c(SCc2c(C)noc2C)nc2c1C(=O)CC(C)(C)C2,-1,14,12*,13,3
COc1cccc(CN(Cc2ccco2)S(=O)(=O)c2ccc(S(=O)(=O)NCc3ccccc3)cc2)c1OC,-44,.,14*,12,4
Cn1nc(C(F)(F)F)c(/C=N/OC(=O)c2ccccc2Cl)c1SCc1ccc(Cl)cc1,-36,-5,16*,19,3
Cc1ccc(S(=O)(=O)NCc2ccc3c(c2)cc(C)n3C)cc1,-6,-6,12*,5,3
CCN(Cc1ccccc1)S(=O)(=O)c1ccc(S(=O)(=O)N(Cc2ccccn2)Cc2ccco2)cc1,-23,-1,13*,9,2
O=C(CCCSc1ccccc1)Nc1nc(-c2ccco2)c(-c2ccco2)s1,-46,7,13*,3,3
SMILES,BB579 growth dn,Yeast life ext,RAM inhibit,Measles CPE,RAM efflux-def
O=C(C1=C[C@H](c2ccc(Br)cc2)C[C@H](OCCCCO)O1)N1CCN(Cc2ccccc2)CC1,.,.,4,.,.
Cc1ccc(-c2ccc(C(=O)NCc3ccccc3)o2)c2ccccc12,-38,0,12*,3,2
COc1cccc(CN(Cc2ccccc2F)S(=O)(=O)c2ccc(S(=O)(=O)NCc3ccccc3)cc2)c1,-40,12,18*,7,4
COc1ccccc1CN1CCNC(=O)C1CC(=O)NCCc1cnccn1 (configuration not stated),.,.,0,.,.
Cc1cc(C)c(C)c(S(=O)(=O)N2CCC(C(=O)OCC(=O)N3c4ccccc4NC(=O)C3(C)C)CC2)c1C,-58,0,12*,6,2
Cc1ccc(C2(CCNS(=O)(=O)c3ccc(C)cc3)CCOC(C(C)C)C2)cc1 (configuration not stated),-25,2,15*,3,5
CCOC(=O)c1c(-c2cccc([N+](=O)[O-])c2)csc1NC(=O)CCCOc1ccccc1OC,-42,.,15*,10,2
CC1CCCCN1S(=O)(=O)c1ccc(S(=O)(=O)N(Cc2ccccc2)Cc2ccco2)cc1 (configuration not stated),-31,.,14*,4,3
CCS(=O)(=O)Nc1ccc(-c2nnc(SCC(=O)c3cccc(OC)c3)o2)cc1,-43,-11,8,6,.
Cc1cc(/C=C2\C(=N)N3C(SCc4ccccc4)=NSC3=NC2=O)c(C)n1Cc1ccccc1,-12,-14,2,18,.
COC(=O)c1c(NC(=O)c2ccccc2)sc(Cc2ccccc2)c1C,-37,-6,12*,3,6
COc1ccc(Cn2nnnc2C(C(C)C)N(Cc2ccco2)Cc2cccs2)cc1 (configuration not stated),-13,-1,12*,3,4
CC(NC(=O)c1ccccc1)C(=O)N/N=C/c1cccc([N+](=O)[O-])c1 (configuration not stated),.,.,1,.,.
Cc1[nH]c2ccccc2c1N=Nc1cccc(C(=O)O)c1,26,-7,-2,1,.
CC1(C)CC(=O)c2cnc3c(C#N)cnn3c2C1,.,.,2,.,.
Cc1nonc1C(=O)N/N=C/c1ccccc1,.,.,1,.,.
Cc1ccn(C(=O)c2ccc(NC(=O)CC(C)C)cc2)n1,.,.,1,.,.
CC(=O)/C(=C/c1ccc(N(C)C)cc1)C(=O)c1ccccc1,-51,3,6,8,.
Cc1ccccc1-n1c(SCc2csc(Nc3ccccc3)n2)nnc1-c1cccnc1,-34,0,2,10,.
CNC(=S)N1N=C(c2ccc(C)cc2)CC1c1ccc(Br)cc1 (configuration not stated),-56,-6,21*,15,2
O=C(c1ccco1)N1CCCN(Cc2nc(-c3cccs3)no2)CC1,.,.,1,.,.
CCN(CC)S(=O)(=O)c1cccc(-c2nnc(SCCOc3ccccc3)o2)c1,-79,10,13*,18,3
O=C(CC12CC3CC(CC(C3)C1)C2)NC(=S)N1CCCCC1,-6,-1,3,21,.
CC(C)C[C@@H](CN(C)N=O)N(C[C@H](Cc1ccccc1)N(CCc1ccccc1)N=O)N=O,.,.,20*,.,6
CCN(CC)S(=O)(=O)c1cc(NC(=O)C(C)OC(=O)c2[nH]c(C)c(C(C)=O)c2C)ccc1C (configuration not stated),-11,-4,3,5,.
CSc1ccc(Cl)c(C(=O)NCCOc2cc(C(C)C)ccc2C)c1,-16,-1,14*,10,6
CCOC(=O)c1c(N/N=C/c2ccncc2)n[nH]c1C,-27,3,1,5,.
CCOc1cccc(-c2csc(C3COc4ccccc4O3)n2)c1 (configuration not stated),-32,5,15*,3,3
O=C(Nc1cccnc1)c1ccc(C(=O)Nc2cccnc2)cc1,.,.,0,.,.
